For experiment [1], the system named is Mus musculus. As to the kind of experiment: Inhibition of antigen-induced polyarthritis (AIP) in mice at the dose of 100 mg/kg. In kind it is functional. In outline:
(§1)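 Murine antigen-induced arthritis: mice immunized with mBSA (with M. tuberculosis), boosted at 7 days, and challenged 14 days later with 200 μg mBSA in saline into the left rear stifle joint. Dosed sc (scruff; saline vehicle, pH 7.0) 5 of 7 days from day 0 to 28. H&E sagittal joint sections scored 1–5 each for inflammation, pannus, and cartilage/bone erosion, summed to a global score (max 20). One-way ANOVA versus vehicle.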

The subject of experiment [2] is Mus musculus. Put plainly: Inhibition of antigen-induced polyarthritis (AIP) in mice at the dose of 15 mg/kg. The format is functional. In outline: as §1
The test system of experiment [3] is Mus musculus. Put plainly: Inhibition of antigen-induced polyarthritis (AIP) in mice at the dose of 200 mg/kg. In kind it is functional. Put shortly:
as §1

Experiment [4] has as its system Mus musculus. Put plainly: Inhibition of antigen-induced polyarthritis (AIP) in mice at the dose of 30 mg/kg. The format is functional. Put shortly: as §1
The test system of experiment [5] is Mus musculus. As to the kind of experiment: Inhibition of antigen-induced polyarthritis (AIP) in mice at the dose of 5 mg/kg. The format is functional. In outline: as §1
Experiment [6] has as its system Mus musculus. Put plainly: Inhibition of antigen-induced polyarthritis (AIP) in mice at the dose of 50 mg/kg. In kind it is functional. In outline: as §1
The subject of experiment [7] is Mus musculus. As to the kind of experiment: Inhibition of delayed type hypersensitivity granuloma results at 100 mg/kg in dry weight. The format is functional. Put shortly: (§2)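 Groups of 10 female CF-1 mice (25 g) were sensitised sc over the inguinal lymph node with mBSA emulsion in Freund's incomplete adjuvant plus dextran. Two mBSA-soaked hydroxyapatite disks were implanted per mouse. Sc dosing ran daily from implantation to day 9, then granulomas were excised for wet and dry weights. Student's paired t test.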

Experiment [8] deals with Rattus norvegicus. As to the kind of experiment: Inhibition of rat adjuvant induced polyarthritis (AIP) at the dose of 15 mg/kg in the injected paw. The format is functional. Put shortly:
(§3)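 Rat adjuvant arthritis induced by M. tuberculosis in mineral oil into the left hindpaw on day 0. Dosed sc once daily for 28 days in sterile saline adjusted to pH 7.0. Change in paw volume of the injected and noninjected hindpaws measured on day 28 by mercury-displacement plethysmography, giving % inhibition versus the sc vehicle arthritic control.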

The test system of experiment [9] is Rattus norvegicus. Put plainly: Inhibition of rat adjuvant induced polyarthritis (AIP) at the dose of 15 mg/kg in the non-injected paw. In kind it is functional. In outline: as §3
In experiment [10] the test system is Rattus norvegicus. As to the kind of experiment: Inhibition of rat adjuvant induced polyarthritis (AIP) at the dose of 30 mg/kg in the injected paw. The format is functional. In outline:
as §3

Experiment [11] has as its system Rattus norvegicus. Put plainly: Inhibition of rat adjuvant induced polyarthritis (AIP) at the dose of 5 mg/kg in the injected paw. In kind it is functional. In outline:
as §3

In experiment [12] the test system is Rattus norvegicus. As to the kind of experiment: Inhibition of rat adjuvant induced polyarthritis (AIP) at the dose of 10 mg/kg in the injected paw. The format is functional. Put shortly:
as §3

Experiment [13] relates to Mus musculus. Put plainly: Inhibition of delayed type hypersensitivity granuloma results at 100 mg/kg in wet weight. The format is functional. Put shortly:
as §2

Experiment [14] relates to Rattus norvegicus. As to the kind of experiment: Inhibition of rat adjuvant induced polyarthritis (AIP) at the dose of 30 mg/kg in the non-injected paw. The format is functional. Put shortly: as §3
In experiment [15] the test system is Rattus norvegicus. Put plainly: Inhibition of adjuvant-induced polyarthritis (AIP) in rats at the dose of 5 mg/kg in the non-injected paw.
Experiment [16] has as its system Rattus norvegicus. As to the kind of experiment: Inhibition of adjuvant-induced polyarthritis (AIP) in rats at the dose of 10 mg/kg in the non-injected paw.

In general, inhibition in vivo refers to how much of the control response was suppressed. On to `O=P(O)(O)C(Cl)(Cl)P(=O)(O)O` [CLODRONIC ACID], for which the values for the inhibition in vivo at 100 mg/kg in [1], in [7] and in experiment [13] were 51%, 47% and 45%, respectively. The values for the inhibition in vivo at 15 mg/kg in experiment [2], in experiment [8] and in experiment [9] were 46%, 33% and 70%, respectively. In experiment [3], this compound displayed an inhibition in vivo at 200 mg/kg of 52%. Besides, the results for the inhibition in vivo at 30 mg/kg in experiment [4], in experiment [10] and in experiment [14] were 46%, 36% and 54%, respectively. Further, the inhibition in vivo at 5 mg/kg in experiment [5] was found to be 4%; in [11], 21%; in [15], 51%. The compound further came in with an inhibition in vivo at 50 mg/kg in [6] of 46%. The inhibition in vivo at 10 mg/kg in experiment [12] turned out to be 38%; in experiment [16], 61%.

Values taken from ChEMBL document CHEMBL1126664, “Pyrazoline bisphosphonate esters as novel antiinflammatory and antiarthritic agents” (1993).
